Reference: ChEMBL document CHEMBL5329162, “The sulfonadyns: a class of aryl sulfonamides inhibiting dynamin I GTPase and clathrin mediated endocytosis are anti-seizure in animal models” (RSC Med Chem, 2023)
The source made the active and inactive calls.

Tests used:
[1] = (§1) Inhibition of phosphotidylserine liposome-stimulated sheep brain Dynamin 1 GTPase activity using GTP as substrate by malachite green assay; format: tissue-based, Ovis aries
Method in brief: (§2)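 Native dynamin I from sheep brain (membrane extraction, GST-Amph2-SH3-sepharose affinity), stimulated by sonicated phosphatidylserine liposomes; GTP hydrolysis read as orthophosphate by malachite green. DMSO at most 3.3% final. […] 300 μM is the top concentration tested.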

[2] = Inhibition of clathrin-mediated endocytosis in serum-starved human U2OS cells assessed as reduction in Tfn-A594 uptake pretreated for 30 mins followed by Tfn-A594 addition and measured after 8 mins; format: cell-based
Method in brief: (§3)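 U2OS cells on fibronectin-coated plates, serum-starved 16 h, then compound (usually 6 concentrations, 1–300 μM) or vehicle for 30 min, then Tfn-A594 4 μg mL⁻¹ for 8 min at 37 °C. Surface Tfn acid-stripped (pH 2.8), PFA-fixed, DAPI-stained; automated imaging of integrated Tfn intensity per cell, as % of vehicle. DMSO at most 1%.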

[3] = species on record: Rattus norvegicus; assay: Inhibition of synaptic vesicle endocytosis in Sprague-Dawley rat cerebrum synaptosomes assessed as reduction in depolarisation-stimulated FM4-64 uptake preincubated for 30 mins followed by FM4-64 addition for 2 mins and further depolarised for 2 mins by fluorescent imaging analysis; format: functional, Synaptosome; conditions: for inhibition: Synaptosome, time 34.0 min
Method in brief: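 Purified rat cerebrum synaptosomes (male, 6–8 weeks) attached to plates at 30 °C in Krebs buffer with 0.1 mM CaCl₂, pH 7.4. Compound or DMSO (1%) for 30 min, then 1 μM FM 4-64 for 2 min, then 80 mM KCl depolarisation for 2 min. Imaged ex 476–524/em 608–742 nm; intensity normalised to control uptake (1.0).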

[4] = species on record: Ovis aries; assay: as §1; format: tissue-based; method in brief: as §2
[5] = test system: Mus musculus; assay: Antiseizure activity against electrically stimulated seizure in C57BL/6 mouse model assessed as increase in current required to provoke seizures at 400 mg/kg, ip pretreated for 30 mins followed by electrical stimulation at 6 Hz; format: functional, organism-based
Method in brief: (§4)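 Mouse 6 Hz corneal stimulation (0.2 ms rectangular pulse, 3 s, varying current). Given ip 30 min before stimulation; DMA 20%/Tween-80 5%/PEG300 75% vehicle for test doses (10, 30, 60 mg kg⁻¹), 0.9% saline for valproate (400 mg kg⁻¹). Seizure scored as stunned/fixed posture, rearing, forelimb clonus or twitching. EC50 current by up-and-down method, 2 mA steps; each mouse used once; Mann–Whitney U vs vehicle.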

[6] = species on record: Ovis aries; assay: Inhibition of phosphotidylserine liposome-stimulated sheep brain Dynamin 1 GTPase activity using GTP as substrate at 300 uM by malachite green assay relative to control; format: tissue-based; method in brief: as §2
[7] = Inhibition of clathrin-mediated endocytosis in human U2OS cells assessed as reduction in Tfn-A594 uptake pretreated for 30 mins; format: cell-based; method in brief: as §3
[8] = species on record: Rattus norvegicus; assay: Inhibition of exocytosis in Sprague-Dawley rat brain synaptosome assessed as effect on Ca2+ dependent glutamate release at 80 uM preincubated for 1 mins in presence of NADP followed by glutamate dehydrogenase addition and further stimulated with 4-aminopyridine for 4 mins by spectrofluorimeter; format: functional; conditions: time 5.0 min
Method in brief: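 Synaptosomes (0.6 mg in 2 ml) in Krebs-like buffer, pH 7.4, 37 °C, containing 1.2 mM CaCl₂ or calcium-free with 1 mM EGTA. Started with 1 mM NADP; glutamate dehydrogenase 50 U added after 1 min; 4-aminopyridine stimulation after 4 min. Released glutamate followed as NADPH fluorescence (ex 340/em 460 nm).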

[9] = species on record: Ovis aries; assay: Competitive inhibition of phosphotidylserine liposome-stimulated sheep brain Dynamin 1 GTPase activity using varying concentrations of Mg2+.GTP as substrate at 3 to 7 uM by Lineweaver-Burk plot analysis; format: tissue-based; conditions: dose 3-7 µM
[10] = test system: Mus musculus; assay: Antiseizure activity against electrically stimulated seizure in C57BL/6 mouse model assessed as increase in seizures threshold at 30 to 60 mg/kg, ip pretreated for 30 mins followed by electrical stimulation at 6 Hz; format: functional, organism-based; conditions: dose 30-60 mg/kg; method in brief: as §4
[11] = test system: Mus musculus; assay: Antiseizure activity against electrically stimulated seizure in C57BL/6 mouse model assessed as increase in seizures threshold at 10 mg/kg, ip pretreated for 30 mins followed by electrical stimulation at 6 Hz; format: functional, organism-based; method in brief: as §4

| SMILES | IC50 [1] | other results |
| --- | --- | --- |
| NCCNS(=O)(=O)c1cccc2cnccc12 | – | inhibition [4]: inactive |
| CN(C)c1cccc2c(S(=O)(=O)NCCCCCN)cccc12 | 45.1 µM | IC50 [2]: 205 µM; IC50 [3]: > 300 µM |
| O=S(=O)(NCCNCCCc1ccccc1)c1cccc2cnccc12 | 30.1 µM | – |
| O=S(=O)(c1cccc2cnccc12)N1CCN(C/C=C/c2ccc(Br)cc2)CC1 | 58.2 µM | – |
| CCCC(CCC)C(=O)O | – | Activity [5]: Active |
| O=S(=O)(NCCNC/C=C/c1ccc(F)cc1)c1cccc2cnccc12 | 20.3 µM | – |
| O=C(/C=C/c1ccc(Br)cc1)NCCNS(=O)(=O)c1cccc2cnccc12 | > 300 µM | inhibition [6]: < 50% |
| O=C(N/N=C/c1cc(O)c(O)cc1O)c1cc2ccccc2cc1O | – | IC50 [7]: 5.7 µM |
| CN(C)c1ccc(/C=C/CNCCNS(=O)(=O)c2cccc3cnccc23)cc1 | 19.9 µM | – |
| O=S(=O)(NCCNC/C=C/c1ccccc1)c1cccc2cnccc12 | 38.2 µM | – |
| Cc1ccc(/C=C/CNCCNS(=O)(=O)c2cccc3cnccc23)cc1 | 22.4 µM | – |
| O=S(=O)(NCCNCCc1ccccc1)c1cccc2cnccc12 | 96.8 µM | – |

More lines, in order of falling IC50 [1], values ahead:

| IC50 [1] | SMILES | other results |
| --- | --- | --- |
| 12.4 µM | O=S(=O)(NCCNC/C=C/c1ccc(C(F)(F)F)cc1)c1cccc2cnccc12 | – |
| 10.5 µM | CN(C/C=C/c1ccc(Br)cc1)CCNS(=O)(=O)c1cccc2ccccc12 | – |
| 9.5 µM | O=S(=O)(NCCNC/C=C/c1ccc(Br)cc1)c1cccc2cccnc12 | – |
| 9.2 µM | O=S(=O)(NCCNC/C=C/c1ccc(Cl)cc1)c1cccc2cnccc12 | – |
| 8.7 µM | CN(C/C=C/c1ccc(Br)cc1)CCN(C)S(=O)(=O)c1cccc2ccccc12 | – |
| 8.1 µM | O=S(=O)(NCCCCNC/C=C/c1ccc(Br)cc1)c1cccc2cnccc12 | – |
| 7.1 µM | O=S(=O)(NCCCNC/C=C/c1ccc(Br)cc1)c1cccc2cnccc12 | – |
| 7 µM | O=S(=O)(NCCNC/C=C/c1ccc(Br)cc1)c1cccc2cnccc12 | – |
| 6.6 µM | CC(C)(C)c1ccc(/C=C/CNCCNS(=O)(=O)c2cccc3cnccc23)cc1 | – |
| 5.2 µM | O=S(=O)(NCCCCCCNC/C=C/c1ccc(Br)cc1)c1cccc2ccccc12 | IC50 [2]: 27.1 µM; inhibition [3]: inactive |
| 4.4 µM | O=S(=O)(NCCNC/C=C/c1ccc(Br)cc1)c1cccc2ccccc12 | IC50 [2]: 12.4 µM; inhibition [3]: inactive |
| 3.9 µM | CN(C)c1cccc2c(S(=O)(=O)NCCNC/C=C/c3ccc(Br)cc3)cccc12 | IC50 [2]: 29 µM; IC50 [3]: 127 µM |
| 3.7 µM | O=S(=O)(NCCCCCCNC/C=C/c1ccc(Br)cc1)c1cccc2cnccc12 | IC50 [2]: 15.9 µM; IC50 [3]: 265 µM; inhibition [9]: Active |
| 3.6 µM | O=S(=O)(NCCNC/C=C/c1ccc(Br)cc1)c1ccc2ccccc2c1 | IC50 [2]: 9.3 µM; inhibition [3]: inactive |
| 3.5 µM | O=S(=O)(NCCCNC/C=C/c1ccc(Br)cc1)c1cccc2ccccc12 | IC50 [2]: 27.3 µM; IC50 [3]: 12.3 µM; inhibition [8]: inactive; inhibition [9]: Active; Activity [10]: Active; Activity [11]: inactive |
| 3 µM | O=S(=O)(NCCCCNC/C=C/c1ccc(Br)cc1)c1cccc2ccccc12 | IC50 [2]: 11.3 µM; inhibition [3]: inactive |
